Experimental data published in article PMC7614804 (Journal of medicinal chemistry, 2022).
One block for each compound: values may come before it.

Key:
Pa MurB [1] = target: T1, Pa MurB (Pseudomonas aeruginosa, UniProt Q9HZM7); assay: Surface plasmon resonance; type: binding
T1 sequence (Q9HZM7 1-339): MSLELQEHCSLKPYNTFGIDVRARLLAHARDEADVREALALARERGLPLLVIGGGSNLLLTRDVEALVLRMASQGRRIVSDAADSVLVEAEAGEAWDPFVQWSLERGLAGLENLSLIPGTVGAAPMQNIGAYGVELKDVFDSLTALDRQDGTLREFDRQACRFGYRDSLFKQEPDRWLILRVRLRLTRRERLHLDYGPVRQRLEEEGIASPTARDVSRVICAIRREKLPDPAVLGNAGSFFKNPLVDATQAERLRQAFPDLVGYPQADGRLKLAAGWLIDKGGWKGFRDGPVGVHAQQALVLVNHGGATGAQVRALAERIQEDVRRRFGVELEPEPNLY
Method in brief: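 Pa MurB amine-coupled to a CM5 chip. Running buffer: 10 mM NaPO4 pH 7, 150 mM NaCl, 2% DMSO, 25 °C. Each test compound at 1 mM in running buffer was injected for 30 s at […], with 320 s dissociation. Each was run twice, in reverse orders, with solvent correction. Response units were compared visually with those of the initial pyrazole fragment hit.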

Pa MurB [2] = target: T1, Pa MurB; assay: Isothermal titration calorimetry; type: binding
Method in brief: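 ITC at 25 °C. Pa MurB was dialysed overnight at 4 °C into 25 mM Tris-HCl pH 8.0, 150 mM NaCl; cell and syringe solutions were in the same buffer with 5% DMSO final. Usually 50 μM MurB with 3.0 mM fragment; some runs used 1.0 or 0.5 mM ligand or 200 μM MurB. A 0.4 μL first injection was discarded, then 28 × 1.5 μL every 120 s. One-site fit; LE = −(RTlnKd)/heavy atoms, in kcal/mol per heavy atom.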

[3] = Table 3, RU of fragment at 1 mM compared with RU of fragment 4, n = 2
[4] = Table 3, LE = –(RTlnKd)/(number of heavy atoms)
[5] = Table 4, RU of fragment at 1 mM compared with RU of fragment 4, n = 2
[6] = Table 4, LE = −(RTlnKd)/(number of heavy atoms)
[7] = Kd(μM) ITC, Table 4, 50 μM MurB, 3.0 mM fragment, fragment 41: 200 μM MurB
[8] = Table 5, RU of compound at 1.0 mM compared with RU of fragment 4, n = 2
[9] = Table 5, LE = −(RTlnKd)/(number of heavy atoms)
[10] = Table 6, RU of fragment at 1.0 mM compared with RU of fragment 4, n = 2
[11] = Table 6, LE = −(RTlnKd)/(number of heavy atoms)

SPR RU>RUf4 1.0 mM (Pa MurB [1]; [3]): yes
LE (Pa MurB [2]; [4]): 0.28 kcal/mol per heavy atom
Compound: Cc1cc(C(=O)O)c(C(F)(F)F)n1-c1ccccc1 [Fragment 22]

SPR RU>RUf4 1.0 mM (Pa MurB [1]; [5]): yes
LE (Pa MurB [2]; [6]): 0.27 kcal/mol per heavy atom
Compound: O=C(O)c1cnn(-c2ccccc2Cl)c1C(F)(F)F [Fragment 30]

SPR RU>RUf4 1.0 mM (Pa MurB [1]; [5]): yes
LE (Pa MurB [2]; [6]): 0.29 kcal/mol per heavy atom
Compound: O=C(O)c1cnn(-c2ccccc2Br)c1C(F)(F)F [Fragment 31]

SPR RU>RUf4 1.0 mM (Pa MurB [1]; [5]): yes
LE (Pa MurB [2]; [6]): 0.31 kcal/mol per heavy atom
Compound: Cc1ccccc1-n1ncc(C(=O)O)c1C(F)(F)F [Fragment 32]

SPR RU>RUf4 1.0 mM (Pa MurB [1]; [5]): no
Compound: COc1ccc(-n2ncc(C(=O)O)c2C(F)(F)F)cc1 [Fragment 35]

SPR RU>RUf4 1.0 mM (Pa MurB [1]; [5]): yes
Kd (Pa MurB [2]; [7]): 208 ± 28 µM
LE (Pa MurB [2]; [6]): 0.23 kcal/mol per heavy atom
Compound: Cc1cc([N+](=O)[O-])ccc1-n1ncc(C(=O)O)c1C(F)(F)F [Fragment 36]

SPR RU>RUf4 1.0 mM (Pa MurB [1]; [5]): yes
Kd (Pa MurB [2]; [7]): 99 ± 7.2 µM
LE (Pa MurB [2]; [6]): 0.27 kcal/mol per heavy atom
Compound: Cc1cccc(-n2ncc(C(=O)O)c2C(F)(F)F)c1C [Fragment 38]

SPR RU>RUf4 1.0 mM (Pa MurB [1]; [5]): yes
Kd (Pa MurB [2]; [7]): 85.5 ± 8 µM
LE (Pa MurB [2]; [6]): 0.28 kcal/mol per heavy atom
Compound: Cc1ccc(-n2ncc(C(=O)O)c2C(F)(F)F)c(C)c1 [Fragment 39]

SPR RU>RUf4 1.0 mM (Pa MurB [1]; [5]): yes
LE (Pa MurB [2]; [6]): 0.26 kcal/mol per heavy atom
Compound: Cc1ccc(C)c(-n2ncc(C(=O)O)c2C(F)(F)F)c1 [Fragment 40]

LE (Pa MurB [2]; [6]): 0.31 kcal/mol per heavy atom
Compound: Cc1cccc(C)c1-n1ncc(C(=O)O)c1C(F)(F)F [Fragment 41]

SPR RU>RUf4 1.0 mM (Pa MurB [1]; [5]): yes
Kd (Pa MurB [2]; [7]): 60.2 ± 4.4 µM
LE (Pa MurB [2]; [6]): 0.29 kcal/mol per heavy atom
Compound: O=C(O)c1cnn(-c2c(Cl)cccc2Cl)c1C(F)(F)F [Fragment 42]

SPR RU>RUf4 1.0 mM (Pa MurB [1]; [5]): yes
LE (Pa MurB [2]; [6]): 0.31 kcal/mol per heavy atom
Compound: O=C(O)c1cnn(-c2ccc(Cl)c(Cl)c2)c1C(F)(F)F [Fragment 43, 1-(3,4-Dichlorophenyl)-5-(trifluoromethyl)-1H-pyrazole-4-carboxylic Acid]

SPR RU>RUf4 1.0 mM (Pa MurB [1]; [8]): yes
LE (Pa MurB [2]; [9]): 0.35 kcal/mol per heavy atom
Compound: Cc1cc(Cl)c(Cl)cc1-n1ncc(C(=O)O)c1C(F)(F)F [Fragment 44]

SPR RU>RUf4 1.0 mM (Pa MurB [1]; [8]): yes
LE (Pa MurB [2]; [9]): 0.32 kcal/mol per heavy atom
Compound: Cc1c(-n2ncc(C(=O)O)c2C(F)(F)F)ccc(Cl)c1Cl [Fragment 45]

SPR RU>RUf4 1.0 mM (Pa MurB [1]; [8]): yes
LE (Pa MurB [2]; [9]): 0.30 kcal/mol per heavy atom
Compound: Cc1ccccc1-n1c(C)cc(C(=O)O)c1C(F)(F)F [Fragment 53]

SPR RU>RUf4 1.0 mM (Pa MurB [1]; [10]): no
Compound: CS(=O)(=O)NC(=O)c1cnn(-c2ccccc2)c1C(F)(F)F [Fragment 59]

SPR RU>RUf4 1.0 mM (Pa MurB [1]; [10]): yes
Kd (Pa MurB [2]; Kd (ITC)): 320 ± 60 µM
Kd (Pa MurB [2]; Kd(μM) ITC, Table 6, 50 μM Pa MurB, 3.0 mM fragment): 324 ± 59 µM
LE (Pa MurB [2]; [11]): 0.18 kcal/mol per heavy atom
Compound: O=C(NS(=O)(=O)c1ccccc1)c1cnn(-c2ccccc2)c1C(F)(F)F [Fragment 60]

SPR RU>RUf4 1.0 mM (Pa MurB [1]; [10]): yes
LE (Pa MurB [2]; [11]): 0.22 kcal/mol per heavy atom
Compound: Cc1cccc(C)c1-n1ncc(C(=O)NS(=O)(=O)c2ccccc2)c1C(F)(F)F [Fragment 62]

LE (Pa MurB [2]; [11]): 0.22 kcal/mol per heavy atom
Compound: Cc1cc(Cl)c(Cl)cc1-n1ncc(C(=O)NS(=O)(=O)c2ccccc2)c1C(F)(F)F [Fragment 64]

Further lines, the compound ahead of its results:

Compound: Cc1c(C(=O)O)nnn1-c1ccccc1 [Fragment 19]
SPR RU>RUf4 1.0 mM (Pa MurB [1]; [3]): no
Kd (Pa MurB [2]; Kd(μM) ITC, Table 3, 50 μM MurB, 3.0 mM fragment): 877 ± 154 µM
LE (Pa MurB [2]; [4]): 0.28 kcal/mol per heavy atom

Compound: Cc1cc(C(=O)O)c(C)n1-c1ccccc1 [Fragment 20]
SPR RU>RUf4 1.0 mM (Pa MurB [1]; [3]): yes
LE (Pa MurB [2]; [4]): 0.34 kcal/mol per heavy atom

Compound: Cc1nc(C(=O)O)c(C)n1-c1ccccc1 [Fragment 21]
SPR RU>RUf4 1.0 mM (Pa MurB [1]; [3]): no

Compound: Cc1c(C(=O)O)cc(CCO)n1-c1ccccc1 [Fragment 23]
Kd (Pa MurB [2]; Kd (ITC)): 208 ± 15 µM
LE (Pa MurB [2]; [4]): 0.28 kcal/mol per heavy atom

Compound: Cc1ccccc1-n1c(C)cc(C(=O)O)c1C [Fragment 46]
SPR RU>RUf4 1.0 mM (Pa MurB [1]; [8]): yes
LE (Pa MurB [2]; [9]): 0.34 kcal/mol per heavy atom

Compound: Cc1cccc(C)c1-n1c(C)cc(C(=O)O)c1C [Fragment 47]
SPR RU>RUf4 1.0 mM (Pa MurB [1]; [8]): no
LE (Pa MurB [2]; [9]): 0.32 kcal/mol per heavy atom

Compound: Cc1cc(C(=O)O)c(C)n1-c1ccc(Cl)c(Cl)c1 [Fragment 48]
SPR RU>RUf4 1.0 mM (Pa MurB [1]; [8]): no
LE (Pa MurB [2]; [9]): 0.33 kcal/mol per heavy atom

Compound: Cc1cc(C(=O)O)c(C)n1-c1cccc(Cl)c1 [Fragment 49]
SPR RU>RUf4 1.0 mM (Pa MurB [1]; [8]): yes

Compound: Cc1cc(C(=O)O)c(C)n1-c1ccc(Cl)cc1 [Fragment 50]
SPR RU>RUf4 1.0 mM (Pa MurB [1]; [8]): no

Compound: Cc1cc(Cl)c(Cl)cc1-n1c(C)cc(C(=O)O)c1C [Fragment 51]
LE (Pa MurB [2]; [9]): 0.33 kcal/mol per heavy atom

Compound: Cc1c(-n2c(C)cc(C(=O)O)c2C)ccc(Cl)c1Cl [Fragment 52]
LE (Pa MurB [2]; [9]): 0.33 kcal/mol per heavy atom

Compound: Cc1cc(Cl)c(Cl)cc1-n1c(C)cc(C(=O)O)c1C(F)(F)F [Fragment 54]
LE (Pa MurB [2]; [9]): 0.32 kcal/mol per heavy atom

Compound: Cc1c(-n2c(C)cc(C(=O)O)c2C(F)(F)F)ccc(Cl)c1Cl [Fragment 55]
SPR RU>RUf4 1.0 mM (Pa MurB [1]; [8]): yes
LE (Pa MurB [2]; [9]): 0.31 kcal/mol per heavy atom
